# Assay results from article PMC2612038 (Journal of molecular biology, 2008).
# Entries after “also recorded” stand apart in the source; their conditions may differ. Read-outs that look alike come from different tables or passages of the source.
# B1: A1-mini, peptide of residues 2-10 of mouse Arf (p19Arf) (peptide)
# peptide: GRRFLVTVR
# What was measured:
# [1] = system: Hdm2-ABD lacking the H1 and/or H2 segments; experiment: CD co-assembly of A1-mini with Hdm2-ABD lacking H1 and/or H2 segments; format: binding, human; details: deletion of the H1 and/or H2 segments (Suppl. Fig. 1)
# [2] = Sedimentation velocity AUC of the isolated polypeptide; format: physicochemical
# Outline: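 Sedimentation velocity was run at 50,000 rpm and 20 °C, with Rayleigh interference scans every 1 min. Samples were dialysed into 10 mM sodium phosphate pH 6.0 with 10 mM NaCl (150 mM for high ionic strength), and the dialysate was the reference. Analysis used c(s) with maximum-entropy regularisation (p = 0.7, n = 100), with s from main-peak integration and weight-average f/f0. c(M) came from c(s). c(s, f/f0) used an f/f0 grid of 1.2–2.2 and s of 0.1–5 S.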
# [3] = system: 15N-Hdm2-ABD; experiment: 2D 1H-15N HSQC NMR of 15N-Hdm2-ABD with Arf peptide; format: binding, human
# Outline: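 15N-Hdm2-ABD was expressed in E. coli in MOPS minimal medium with 15NH4Cl and purified. […] Combined shift perturbation: Δδ1H/15N = [(Δδ1HN)² + 0.0289·(Δδ15NH)²]^1/2, each difference taken as bound minus free.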
# [4] = system: Mdm2; experiment: Nucleolar co-localization with endogenous Mdm2 after nuclear micro-injection; format: cell-based, mouse; details: for cells with co-localization with Mdm2 in nucleoli: 0.5 mg/mL TR-A1-mini injected into nuclei, 4 hour recovery, anti-mdm2 2A10
# [5] = system: Arf-null NIH 3T3 mouse fibroblasts; experiment: BrdU incorporation / cell cycle arrest assay after nuclear micro-injection; format: cell-based; details: peptide 2–4 mg/ml, BrdU 10 μM, 8 hours, 3 independent experiments
# [6] = Solubility; format: physicochemical; details: co-assemblies with Hdm2-ABD
# [7] = Structure in isolation; format: physicochemical; details: for structure in isolation: absence of oppositely charged partner
# Outline: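 Uniformly 13C/15N-labelled Hdm2-ABD (2 mM) was studied in 10 mM sodium phosphate, 10 mM NaCl, 0.01% azide, 6% D2O, pH 6.0, 25 °C. Backbone assignments came from HSQC, CT-HNCA, CT-HN(CO)CA, HNCACB and CBCA(CO)NH spectra, and side chains from C(CO)NH- and H(CCO)NH-TOCSY. 1H was referenced to external TSP, with 13C/15N referenced indirectly.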
# [8] = cited from earlier work
# [9] = Pulsed magnetic field gradient/diffusion NMR of free Hdm2-ABD; format: physicochemical; details: 1 mM 15N-Hdm2-ABD, 10 mM sodium phosphate, 10 mM NaCl, pH 6; dioxane standard
# Outline: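 Diffusion was recorded at 600 MHz on 1 mM 15N-Hdm2-ABD in 10 mM sodium phosphate, 10 mM NaCl, pH 6. A 15N-filtered BPP-MAXY-D sequence gave 1D spectra across gradient strengths of 1–60 G cm−1. Dioxane served as internal standard to normalise for solution conditions. Equivalent unfolded chain length was estimated from Rh = (2.21 ± 1.07)N^(0.57 ± 0.02).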
# [10] = cited from earlier work; remark: listed apart in the source
# [11] = system: nucleoli of Arf-null NIH 3T3 mouse fibroblasts; experiment: Nucleolar localization after nuclear micro-injection; format: cell-based; details: 0.5 mg/mL TR-A1-mini injected into nuclei; 33/42 cells; 4 hour recovery
# [12] = target: Hdm2-ABD (Homo sapiens, UniProt Q00987); details: cited from earlier work
# [13] = system: 15N-Hdm2-ABD; details: 3 equivalents; cited from earlier work
# [14] = system: mouse fibroblasts; details: cited from earlier work
# [15] = system: Mdm2; details: cited from earlier work
# [16] = system: 15-residue peptide containing the H1 segment of Hdm2; details: cited from earlier work
# [17] = target: Arf-binding domain of Hdm2 (Hdm2-ABD), residues 210-304 (human, UniProt Q00987 210-304); experiment: circular dichroism
# [18] = 0.5 mM, 20 °C, 10 mM sodium phosphate pH 6.0, 10 mM NaCl, c(s) model
# Sequence of Hdm2-ABD (Q00987 210-304): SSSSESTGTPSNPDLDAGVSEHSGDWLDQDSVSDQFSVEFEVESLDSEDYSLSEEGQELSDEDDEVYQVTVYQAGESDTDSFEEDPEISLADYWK
# Sequence of Arf-binding domain of Hdm2 (Hdm2-ABD), residues 210-304 (Q00987 210-304): as above
molecule,measurement,setting,value
CC(C)C[C@H](NC(=O)[C@H](Cc1ccccc1)NC(=O)[C@H](CCCNC(=N)N)NC(=O)[C@H](CCCNC(=N)N)NC(=O)CN)C(=O)N[C@H](C(=O)N[C@H](C(=O)N[C@H](C(=O)N[C@@H](CCCNC(=N)N)C(=O)O)C(C)C)[C@@H](C)O)C(C)C [A1-mini],co-assembly with Hdm2-ABD deletion variants,[1],complete abrogation of co-assembly
same,"sedimentation state, isolated","[2]; AUC, data not shown",sedimented as a monomer
same,"Δδ13Cα, 1H-1H NOE and heteronuclear NOE differences of 15N-Hdm2-ABD","[3]; absence vs presence of A1-mini, data not shown",significant differences in these parameters were not detected
same,1H-15N HSQC resonance intensities of 15N-Hdm2-ABD,[3]; in presence of four-fold molar excess A1-mini (Suppl. Fig. 5B),significant reduction in the intensity; also recorded: reduced significantly
same,cells with co-localization with Mdm2 in nucleoli,[4],7%
same,inhibition of BrdU incorporation / cell cycle arrest,[5],did not cause cell cycle arrest; also recorded: No significant differences in the percentage of cells undergoing DNA replication
same,solubility of peptide/Hdm2-ABD co-assemblies,[6],> 1000 µM
same,structure in isolation,[7],intrinsically unstructured
(AEAEAKAK)2,self-assembly,[8],self-assembled into β-strand-rich structures with fibrilar characteristics
Hdm2-ABD: Hdm2 domain spanning residues 210-304 (Arf-binding domain),"frictional ratio (f/f0), isolated",[2]; [18],2.18
same,"sedimentation coefficient (s), isolated",[2]; [18],1.0 S
same,"molecular mass by AUC, isolated","[2]; 0.5 mM, 20 °C, pH 6.0, 10 mM NaCl","~ 10,900 Da"
same,"radius of hydration (Rh), free",[9],25.7 Å
same,structure in isolation,[7],intrinsically unstructured
same,secondary 13Cα chemical shift values (Δδ13Cα),"[7]; free Hdm2-ABD, pH 6.0, 25 °C (Suppl. Fig. 7B)",close to zero
same,structure in isolation,[10],intrinsically unstructured in isolation
N-CGGGGGRRFLVTVR-C [TR-A1-mini],injected cells with nucleolar localization,[11],79%
same,cells with co-localization with Mdm2 in nucleoli,[4],7%
same,cells with nucleoplasmic Mdm2 and nucleolar TR-A1-mini localization,"[4]; Fig. 5, nuclear injection",93%
same,inhibition of BrdU incorporation / cell cycle arrest,[5],did not inhibit the incorporation of bromo-deoxyuridine (BrdU) into DNA
"mArf-N37: 37-residue intrinsically unstructured N-terminal fragment of p19^Arf (MGRRFLVTVRIQRAGRPLQERVFLVKFVRSRRPRTAS; UniProt Q64364 1-37, looked up, fragment)",Hdm2-ABD concentration at which complete conversion to β-strand occurs,[12]; 1 molar equivalent of peptide,≥ 10 µM
same,effect on 15N-Hdm2-ABD resonances,[13],broaden beyond detection
same,cell cycle arrest,[14],exhibited cell cycle arrest activity in vivo
same,p53-dependent cell cycle arrest,[14]; mouse fibroblasts,caused p53-dependent cell cycle arrest in mouse fibroblasts
same,binding to Mdm2,[15],bound to Mdm2
same,co-assembly with Mdm2 in nucleoli,[15]; in cells,co-assembled specifically with Mdm2 in nucleoli
same,structure in isolation,[10],intrinsically unstructured in isolation
"residues 1-15 of p14^Arf: peptide corresponding to residues 1-15 of p14^Arf (MVRRFLVTLRIRRAC; UniProt Q8N726 1-15, looked up, fragment)",irreversible assembly into bi-molecular oligomers with Hdm2-ABD,[12],irreversibly assembled into bi-molecular oligomers
same,assembly with 15-residue H1 peptide of Hdm2,[16],irreversibly assembled into bi-molecular oligomers
"residues 1-15 of p19^Arf: peptide from the N-terminus of p19^Arf spanning residues 1-15 (MGRRFLVTVRIQRAG; UniProt Q64364 1-15, looked up, fragment)",binding to Hdm2-ABD,[12],bound to Hdm2-ABD
B1,Kd,[17],~200 µM
